# High-throughput results: PubChem, several laboratories
# Rows were chosen to be rich in hits. Some 3% of all compounds tested hit in one or more screens of this group.
# Myeloid diff MLP: compounds promoting myeloid differentiation; ER-HoxA9 myeloid progenitors, lysozyme-GFP differentiation, flow cytometry; calls only at 10 µM; 360,000 tested, 1% active; AID 624256;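 active = normalized GFP-positive differentiation at or above the plate's own cutoff, the solvent-only control mean plus 3 SD; inconclusive = no clear call, values can overlap the other calls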;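 note: cells exposed to compound for four days before flow analysis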
# H9c2 protect: protects H9c2 cardiomyocytes from peroxide injury. 360,000 tested, 0.63% active. H2O2 injury protection, ATPLite, 2 h. protection from H2O2 cell death, % at 20 µM;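 active = compounds giving at least 50% protection of heart cells from peroxide-induced death in the single-dose screen, raw or plate-pattern-corrected value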;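 note: 0% = DMSO wells with peroxide and 100% = DMSO wells without peroxide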
# Granule exo inh: lytic granule exocytosis inhibition; AID 651702; inhibition, % at 10 µM; 360,000 tested, 0.66% active; TALL-104 LAMP-1 surface exposure, flow cytometry; cells stimulated with thapsigargin and PMA;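 active = inhibition above about 55%, limit read from the data; inconclusive = no clear call, values can overlap the other calls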
# Pemphigus Ab inh: inhibitors of pemphigus antibody binding to human desmoglein-3. DSG3-coupled beads, scFv-anti-DSG3-GFP binding, flow cytometry; active compounds read low. binding (percent of control), % at 10 µM. 310,000 tested, 0.48% active. AID 588358;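 active = binding more than 3 SD below its plate's average and above zero; inconclusive = below that plate limit but binding exactly zero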;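 note: hits lower antibody fragment binding to DSG3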
# SENP1 FRET inh: SENP1 (human) catalytic domain inhibition; 360,000 tested, 0.21% active; recombinant SENP1 catalytic domain, CyPet-SUMO1-YPet FRET cleavage; Q9P0U3; inhibition, % at 10 µM;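 active = inhibition at least 30% at 10 µM, raw YFP signal under a set limit, fluorescence ratio 0.5 to 1.5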;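 note: 0% = enzyme with DMSO and 100% = no enzyme wells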
# Target sequence (Q9P0U3 419-644 limits assumed): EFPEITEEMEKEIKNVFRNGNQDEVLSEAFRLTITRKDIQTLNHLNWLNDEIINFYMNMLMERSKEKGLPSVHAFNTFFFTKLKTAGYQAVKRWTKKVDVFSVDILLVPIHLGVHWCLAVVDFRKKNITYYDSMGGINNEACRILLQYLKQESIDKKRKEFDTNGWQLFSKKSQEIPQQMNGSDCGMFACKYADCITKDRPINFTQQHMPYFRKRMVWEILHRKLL
#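 Material: hSENP1 catalytic domain, recombinant; medium: Tris pH 8 with BME, BSA, NP40 and catalase; compound: single concentration of 10 µM compound, 0.5% DMSO final; technique: FRET read of cyan and yellow fluorescence; timing: 50 min enzyme reaction, room temperature, light-protected; reagent: SFCypet-SUMO1-SFYpet substrate at 25 nM; control set: no-enzyme low, enzyme-DMSO high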
# HNF4A DNA FP: change in binding of human HNF4 alpha to DNA; HNF4a-FITC DNA binding, fluorescence polarization, 1 h; activity change, % at 10 µM; 360,000 tested, 0.3% active; AID 1224865; in the data active = activity change above about 30%, passing the limit was not always enough
# Target sequence (P41235 whole entry, looked up): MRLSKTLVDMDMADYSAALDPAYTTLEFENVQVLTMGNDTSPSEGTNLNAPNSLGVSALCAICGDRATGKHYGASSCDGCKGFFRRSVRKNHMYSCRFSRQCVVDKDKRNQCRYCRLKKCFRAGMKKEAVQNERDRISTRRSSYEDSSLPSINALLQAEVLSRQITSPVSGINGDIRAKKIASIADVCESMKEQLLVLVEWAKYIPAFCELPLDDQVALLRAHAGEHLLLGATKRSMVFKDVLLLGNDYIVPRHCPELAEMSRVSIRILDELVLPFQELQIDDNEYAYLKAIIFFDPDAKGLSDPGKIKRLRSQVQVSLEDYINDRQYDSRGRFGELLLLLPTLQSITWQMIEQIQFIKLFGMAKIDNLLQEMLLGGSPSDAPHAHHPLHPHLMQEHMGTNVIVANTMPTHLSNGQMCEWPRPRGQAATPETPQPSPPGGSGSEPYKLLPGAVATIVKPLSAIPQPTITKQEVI
# SENP1 conf: SENP1 (human) inhibition, single concentration confirmation | 520 tested, 34% active | recombinant SENP1, CyPet-SUMO1-YPet FRET cleavage | inhibition, % at 10 µM | shares compounds with SENP1 FRET inh; in the data active = inhibition mostly above about 35%, no sharp cut-off; inactive = mostly below about 32%;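 note: 0% = enzyme with DMSO and 100% = no enzyme control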
# SENP1 kinetic: confirmation of human SENP1 SUMO protease inhibitors, kinetic; recombinant SENP1, CyPet-SUMO1-YPet FRET kinetic cleavage; AID 651690; 520 tested, 26% active; inhibition, % at 10 µM; shares compounds with SENP1 FRET inh; in the data active = inhibition mostly above about 32%, no sharp cut-off; inactive = mostly below about 29%;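 note: 0% = DMSO with enzyme and 100% = no enzyme substrate only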
# An asterisk follows results filed as active; i = inactive; ? = inconclusive; . = no result shown; + = active, no number.
SMILES,Myeloid diff MLP,H9c2 protect,Granule exo inh,Pemphigus Ab inh,SENP1 FRET inh,HNF4A DNA FP,SENP1 conf,SENP1 kinetic
O=C(/C=C/c1cn(-c2ccccc2)nc1-c1cccnc1)N1CCCC1,i,47.9,-3.7,106.9,0.7,-0.2,.,.
COc1ccccc1N1CCN(C(=O)c2sc3ncnc(N4CCN(c5ccccn5)CC4)c3c2C)CC1,i,21.9,11.0,100.3,1.6,3.5,.,.
CCc1nnc(NC(=O)CCN2C(=O)/C(=C/c3cc(OC)c(OC)c(OC)c3)SC2=S)s1,i,3.3,1.9,104.7,48.2*,21.2,39.2*,28.9
CCOc1cc(/C=C2\SC(=S)N(NS(=O)(=O)c3ccccc3)C2=O)ccc1O,i,-4.9,-4.4,85.6,81.6*,15.3,124.1*,70.1*
Cc1cc(C)cc(OCC(=O)OCC(=O)NC2CCCCCCC2)c1,i,3.2,-4.3,104.4,-1.3,2.7,.,.
Cc1cc(O)ccc1N1C(=O)c2cccc3cc([N+](=O)[O-])cc(c23)C1=O,i,10.0,4.3,98.7,35.7*,-6.8,13.3,6.4
CCOc1ccc(/C=C/C(=O)Nc2ccc(OC)cc2[N+](=O)[O-])cc1,i,-9.8,5.3,97.9,70.1*,23.3,51.6*,34.0*
COc1cc(Cn2c3ccc(NC(=O)CCc4ccccc4)cc3c(=O)n2C)ccc1F,?,-4.5,1.3,.,32.9*,2.7,3.8,4.8
O=[N+]([O-])c1cccc(-c2nc(-c3ccccc3)no2)c1,i,-7.1,10.9,101.5,2.4,11.4,.,.
O=C(COC(=O)CC1CC2CCC1C2)NCc1ccccc1 (centres undefined),i,3.5,3.0,94.1,0.9,0.6,.,.
COC(=O)c1c(NC(=O)c2ccccc2)sc(C(=O)c2ccccc2)c1C,i,14.5,-1.3,99.4,42.6*,1.9,23.5*,34.2*
Cc1nc2[nH]onc2c2nccc(=O)c12,i,2.6,-0.9,98.1,51.5*,-2.0,49.9*,48.5*
Cc1sc(-c2ccccn2)nc1OC(=O)c1ccc(Cl)c(Cl)c1,i,5.0,2.9,88.9,3.1,0.4,.,.
CC(=O)N(Cc1ccc(F)cc1)C1=C(NCc2ccccc2)C(=O)c2ccccc2C1=O,+,-36.1,14.8,.,-74.9,0.8,.,.
COc1ccc(Nc2cc(C)nc3ncnn23)cc1Cl,i,7.3,9.0,107.9,29.2*,-1.5,34.6*,20.0
Cc1ccc(OC(=O)c2cccc(S(=O)(=O)N3CCN(C)CC3)c2)c(Br)c1,i,-9.3,7.6,100.2,2.5,-0.1,.,.
COc1cc2c(cc1OC)CN(c1nc(CN3CCOCC3)nc3sc4c(c13)CCCC4)CC2,+,4.8,-3.1,.,-6.3,-1.1,.,.
COc1ccc(CNC(=O)COC(=O)c2ccc3ccccc3n2)cc1,i,2.3,-0.6,.,37.6*,-3.8,26.1,23.1
CCOc1cc(/C=C2\SC(=O)N=C2N)ccc1O,i,12.6,-11.6,101.3,31.0*,12.2,61.1*,45.6*
NC(=O)c1ccc(NC(=O)CSc2nnc(-c3ccccn3)n2N)cc1,i,-6.8,-1.9,97.2,1.4,1.7,.,.
CCN(CC)C(=O)Cn1cc(C(=O)C(=O)N2CC=C(c3ccccc3)CC2)c2ccccc21,i,7.0,-1.3,105.5,65.2*,0.1,63.4*,65.5*
CN(C)CCCNC(=O)/C(=C\c1ccc(-c2ccc(Br)cc2)o1)NC(=O)c1ccccc1,+,-18.6,45.6,104.1,-2.7,3.5,.,.
O=C(NC1CCCC1)C1c2ccccc2OCC(=O)N1Cc1cccnc1 (centres undefined),i,.,-0.7,.,1.7,3.1,.,.
COc1cc(O)c(C=Nc2ccccc2NS(=O)(=O)c2ccc(C)cc2)c(OC)c1,i,14.8,36.3,104.2,51.1*,10.0,74.0*,67.2*
Cn1c(SCc2ccc(F)cc2Cl)nc2ccccc2c1=O,i,-15.2,0.4,102.6,0.2,-2.4,.,.
SMILES,Myeloid diff MLP,H9c2 protect,Granule exo inh,Pemphigus Ab inh,SENP1 FRET inh,HNF4A DNA FP,SENP1 conf,SENP1 kinetic
C/C(=C\c1ccc2c(c1)OCO2)C(=O)c1c(C)cc(C)[nH]c1=O,i,1.4,17.8,99.4,-2.6,0.2,.,.
COc1ccc(O)c(/C=N/n2c(-c3ccco3)csc2=Nc2cccnc2)c1,i,-5.9,0.3,1.2*,41.7*,-2.0,29.1*,18.6
O=C(CCc1nnc(-c2ccccc2)o1)NCC1CCN(C2CCCC2)CC1,i,-5.0,-0.4,100.0,50.2*,-0.6,-3.6,3.4
O=C1NC(=O)C2(COC(c3cccc([N+](=O)[O-])c3)OC2)S1 (centres undefined),i,-1.5,-2.5,99.8,2.7,1.4,.,.
COc1ccc(NC2=Nc3cccc4cccc2c34)cc1OC,i,23.5,-2.6,100.0,69.7*,10.4,29.4,11.7
COc1ccc(-n2ccnc2SCC(=O)NO)cc1,i,-1.3,-3.1,103.6,0.2,-1.2,.,.
CCN(C[C@H]1N[C@@](CC)(C(=O)OC)[C@H]2C(=O)N(Cc3ccccc3)C(=O)[C@@H]12)C(=O)Nc1ccc(OC)cc1,+,-9.3,-0.8,100.0,-0.8,-1.5,.,.
CCOC(=O)C(C)Sc1nnc(Cc2cc(=O)[nH]c(=O)[nH]2)n1-c1ccc(Cl)cc1 (centres undefined),i,-2.3,1.8,106.9,64.2*,-8.2,12.8,8.5
COc1ccc(CC(N)c2csc(NC(=O)Nc3ccccc3Oc3ccccc3)n2)cc1 (centres undefined),i,-27.9,1.3,.,0.2,7.8,.,.
C=Cc1ccc(Cn2c(=O)n(C)c(=O)c3sccc32)cc1,i,-15.7,-4.3,105.0,3.0,-1.3,.,.
O=C(CCNS(=O)(=O)c1ccc(Cl)cc1)N1CCCCCC1,i,-2.1,-2.5,.,0.5,0.6,.,.
CC1Sc2ccc(C(=O)NCc3cccc(C(F)(F)F)c3)cc2NC1=O (centres undefined),i,-1.3,0.2,.,4.8,0.4,.,.
Nc1cccc(-c2nc3cc(S(=O)(=O)c4ccc5oc(-c6cccc(N)c6)nc5c4)ccc3o2)c1,i,3.9,0.5,77.4*,-12.7,-3.6,.,.
Cc1ccn2c(C(=O)N/N=C\c3ccccc3[N+](=O)[O-])c(C)nc2c1,+,9.3,-0.3,93.6,-1.9,0.2,.,.
CCCCN(C(=O)COC(=O)CSc1cc(C)c2ccccc2n1)c1c(N)n(CCC)c(=O)[nH]c1=O,i,5.3,-5.7,101.3,0.2,4.1,.,.
C/C(=N\Nc1ccccc1[N+](=O)[O-])c1ccccc1O,i,7.7,-8.5,92.3,0.6,-5.1,.,.
Fc1ccccc1NC(=S)NN(Cc1ccccc1)c1ccccc1,i,-1.1,-5.2,102.7,1.4,37.6*,.,.
Cc1cccc(NS(=O)(=O)c2cc(C(=O)N3CCCCCC3)ccc2C)c1,i,-4.5,1.5,106.5,1.9,4.8,.,.
